Compound activity: PubChem BioAssay, The Scripps Research Institute Molecular Screening Center
Compounds with a hit are over-represented: about 2.5% of the library has one in this group of screens.
GSTO1 counter = blocks human GSTO1 in RBBP9 counter-screen. inhibition, % at 5.96 µM. 300,000 tested, 1.1% active. P78417. recombinant GSTO1, activity-based probe fluorescence polarization;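 active means inhibition above the campaign mean inhibition plus 3 SD, cut at about 35% in these data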;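 further: 0% = GSTO1-1 with DMSO and 100% = wells lacking GSTO1-1 enzyme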
PRMT1 inh = inhibitors of human PRMT1; recombinant PRMT1, activity-based probe fluorescence polarization; inhibition, % at 2.79 µM; 370,000 tested, 1.3% active; AID 652257;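 active means inhibition above about 21% made by adding two undisclosed values, limit read from the data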
Target sequence (Q99873 whole entry, looked up): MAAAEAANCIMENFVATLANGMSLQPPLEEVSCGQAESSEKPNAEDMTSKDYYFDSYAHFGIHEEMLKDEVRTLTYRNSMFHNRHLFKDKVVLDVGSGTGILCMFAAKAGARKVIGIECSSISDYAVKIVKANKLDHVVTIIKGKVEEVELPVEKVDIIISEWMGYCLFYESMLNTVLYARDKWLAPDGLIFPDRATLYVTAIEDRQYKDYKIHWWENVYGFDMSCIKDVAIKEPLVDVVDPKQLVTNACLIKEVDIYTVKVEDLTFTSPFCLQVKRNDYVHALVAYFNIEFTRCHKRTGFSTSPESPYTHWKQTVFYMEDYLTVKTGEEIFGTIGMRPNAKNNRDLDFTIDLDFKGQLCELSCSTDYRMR
PAD4 FP inh = inhibitors of human PAD4; Q9UM07; recombinant PAD4, RCA probe fluorescence polarization; inhibition, % at 6.36 µM; 330,000 tested, 0.41% active; AID 485272;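 active means percent inhibition above a cutoff equal to the mean of all tested compounds plus 3 SD, cut at about 15% in these data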;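 further: 0% = PAD4 with RCA probe and DMSO and 100% = probe without PAD4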
TDP2 inh = blocks human TDP2 phosphodiesterase activity; O95551; recombinant TDP2, T5PNP hydrolysis, p-nitrophenol absorbance 415 nm; inhibition, % at 12.8 µM; 370,000 tested, 0.34% active; AID 720702;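 active means inhibition above the mean of all tested compounds plus 3 SD, set per campaign, cut at about 25% in these data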;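 further: 0% = DMSO with enzyme and 100% = buffer with substrate but no TDP2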
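Read-out basis: percent inhibition. System: recombinant human TDP2. Buffer or medium: Mg2+-containing Tris-HCl buffer, pH 7.5. Repeats: single replicate. Timing: reaction 2 h, 37 °C. Benchmarks: high control without enzyme, low control DMSO plus TDP2. Probe or stimulus: 5 mM T5PNP. Doses: 12.8 µM only. Measured by: epi absorbance of p-nitrophenol freed from T5PNP by hydrolysis.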
Fh CTSL1 inh = counter-screen for PFM18AAP inhibitors: inhibitors of F. hepatica cathepsin L1; recombinant F. hepatica cathepsin L1, Z-Leu-Arg-MCA fluorescence; inhibition, % at 5.96 µM; 300,000 tested, 0.49% active; AID 1906;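 active means inhibition above the mean of all tested compounds plus 3 SD, set per screening campaign, cut at about 17% in these data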;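 further: 0% = plate median of test compound wells and 100% = 1 µM Z-Phe-Ala-diazomethylketone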
GSTO1 inh conf = GSTO1 (human) inhibition, confirmation; inhibition, % at 5.96 µM; recombinant GSTO1, probe fluorescence polarization; shares compounds with GSTO1 counter; 2,400 tested, 54% active; AID 2176;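 active means inhibition above the primary screen's cutoff, its mean inhibition plus 3 SD, cut at about 35% in these data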;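 further: loss of polarization as inhibitors block binding of rhodamine sulfonate ester activity probe; 0% = GSTO1 with DMSO and 100% = wells lacking GSTO1 enzyme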
PAD4 FP conf = confirmation of human PAD4 inhibitors. AID 488796. 1,200 tested, 28% active. shares compounds with PAD4 FP inh. inhibition, % at 6.36 µM. recombinant PAD4, RCA probe fluorescence polarization;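 active means mean inhibition across replicates above the hit cutoff set by the earlier primary screen, cut at about 15% in these data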;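 further: inhibitors block active-site labeling by the probe so polarization falls; 0% = PAD4 with probe and DMSO and 100% = probe without PAD4 enzyme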
TDP2 confirm = confirmation of human TDP2 inhibitors; recombinant human TDP2, absorbance read-out; inhibition, % at 12.8 µM; shares compounds with TDP2 inh; 1,100 tested, 22% active; AID 743263; in the data active means inhibition above about 25%;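 further: 0% = vehicle with enzyme and 100% = no enzyme buffer only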
* marks the source's active call; other numbers are inactive results; · = no result given.

SMILES	GSTO1 counter	PRMT1 inh	PAD4 FP inh	TDP2 inh	Fh CTSL1 inh	GSTO1 inh conf	PAD4 FP conf	TDP2 confirm
CC12Nc3ccccc3C(=O)N1Cc1cnnn1-c1ccccc12 (centres undefined)	·	-0.5	·	2.1	·	·	·	·
CC(C)OCCCNC(=O)c1c(N)n(Cc2cccs2)c2nc3ccccc3nc12	60.1*	0.1	52.2*	-14.2	6.2	-7.7	1.8	·
CC(C)CCn1c(N)c(C(=O)NCc2cccs2)c2nc3ccccc3nc21	3.4	·	-4.2	·	3.8	·	·	·
Cc1nc(C)c(C(=O)NN=Cc2ccc(N(CCCl)CCCl)cc2)s1	·	-1.9	·	-1.6	·	·	·	·
CCOC(=O)c1c(NS(=O)(=O)c2ccccc2)n(CCCOC)c2nc3ccccc3nc12	93.1*	2.8	78.9*	91.2*	8.2	58.9*	-5.2	72.9*
N#CC12c3ccccc3C(=O)N1Cc1cnnn1-c1ccccc12 (centres undefined)	·	-0.1	·	-0.6	·	·	·	·
CC(C)CCNC(=O)c1c(N)n(Cc2ccc3c(c2)OCO3)c2nc3ccccc3nc12	39.6*	-2.9	-3.7	45.1*	-0.6	68.7*	·	-5.8
CN1Cc2cnnn2-c2ccccc2C1c1ccccc1 (centres undefined)	·	-3.4	·	-0.9	·	·	·	·
COCCn1c(O)c(/C=N/NC(=O)CSC(=S)N2CCCC2)c(=O)[nH]c1=S	·	3.8	-7.5	-2.5	·	·	·	·
CN1CC[C@@]2(C)c3cc(O)ccc3N(C)C2O1 (some centres undefined)	85.0*	·	44.8*	·	-0.3	51.5*	8.8	·
O=C1C(=O)c2ccccc2-c2ccccc21	90.0*	-1.0	81.8*	68.0*	110.0*	93.5*	75.7*	90.0*
Cc1ccccc1[N+](=O)[O-]	·	0.0	-8.4	-0.8	·	·	·	·
CCC(=NCc1cc(OC)cc(OC)c1)c1c(O)[nH]c(=O)[nH]c1=O	7.6	-1.5	-2.2	2.2	-5.2	·	·	·
COC(=O)c1c(N)n(Cc2ccc(OC)cc2)c2nc3ccccc3nc12	13.3	2.3	-7.1	8.5	4.7	·	·	·
COc1cc2c(c3oc4cccc(O)c4c(=O)c13)[C@@H]1C=CO[C@@H]1O2	·	2.3	·	-0.7	·	·	·	·
COCCNC(=O)c1c(N)n(CCC(C)C)c2nc3ccccc3nc12	75.0*	3.4	40.0*	9.0	-1.8	6.4	-1.9	·
CN1CC[C@@]2(C)c3cc(O)ccc3N(C)[C@@H]12	·	4.2	·	12.6	·	·	·	·
COC(=O)C1=C(c2ccccc2OCc2ccccc2)C[C@@H]2CC[C@H]1N2C(=O)NCc1ccc(C(C)(C)C)cc1	·	-1.8	-2.3	-3.7	·	·	·	·
COC(=O)C1=C(c2ccc(-c3ccccc3)c(F)c2)C[C@@H]2CC[C@H]1N2C(=O)N1CCCC1	·	0.1	-0.9	-11.0	·	·	·	·
CNc1ccc2nc3ccccc3[n+](C)c2c1	101.5*	21.4*	108.4*	45.7*	15.7	62.1*	92.2*	32.4*
CCCCNC(=O)c1c(N)n(CCCOC)c2nc3ccccc3nc12	50.6*	4.2	2.2	36.3*	0.6	16.6	·	1.1
Nc1c(C(=O)OCC2CCCO2)c2nc3ccccc3nc2n1Cc1cccs1 (centres undefined)	38.9*	0.6	-9.4	30.9*	7.5	5.2	·	7.2
CC12CN3CC(C)(CN(C1)C31CCOCC1)C2=O	3.9	-0.7	1.5	6.9	-0.5	·	·	·
COc1cc2c(cc1OC)-c1c(OC)c(OC)cc3c1[C@H](C2)N(C)CC3	47.3*	0.2	23.0*	73.9*	7.9	71.4*	8.8	55.9*
CC1(C)CC(=O)C(C2(O)C(=O)NC(=O)NC2=O)=C(O)C1	67.6*	0.6	3.4	53.5*	2.1	60.4*	·	50.4*
CCCNC(=O)N1[C@H]2CC[C@@H]1C(C(=O)OC)=C(c1cccc(OC)c1OC)C2	2.1	-2.1	-5.8	0.3	0.1	·	·	·
O=C(O)CC1OCC=C2CN3CCC45C6=CC(=O)C(=O)C([N+](=O)[O-])=C6NC4C1C2CC35 (centres undefined)	78.6*	·	66.1*	·	105.7*	81.9*	60.1*	·
O=C1NC(=O)C(Sc2ccccc2[N+](=O)[O-])C(=O)N1	48.3*	56.5*	-0.8	50.9*	0.8	7.7	·	32.8*
